High-throughput results as filed in PubChem BioAssay.
HSV replic up – increases HSV replication in cells; 220,000 compounds, 0.005% hits; AID 1956; maximum fold increase; HSV replication augmentation in cells, fold increase; in the data active = maximum fold increase above about 1.5; inconclusive = no clear call, values can overlap the other calls; tested in PC3 cells
HKDC1 inh – inhibitors of human hexokinase HKDC1; Q2TB90; recombinant HKDC1, G6PDH/diaphorase resazurin coupled fluorescence; inhibition, % at 20 µM; 340,000 compounds, 0.16% hits; AID 493160;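 active = inhibition above about 35% when tested at 20 µM, limit read from the data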
Target sequence (Q2TB90 whole entry, looked up): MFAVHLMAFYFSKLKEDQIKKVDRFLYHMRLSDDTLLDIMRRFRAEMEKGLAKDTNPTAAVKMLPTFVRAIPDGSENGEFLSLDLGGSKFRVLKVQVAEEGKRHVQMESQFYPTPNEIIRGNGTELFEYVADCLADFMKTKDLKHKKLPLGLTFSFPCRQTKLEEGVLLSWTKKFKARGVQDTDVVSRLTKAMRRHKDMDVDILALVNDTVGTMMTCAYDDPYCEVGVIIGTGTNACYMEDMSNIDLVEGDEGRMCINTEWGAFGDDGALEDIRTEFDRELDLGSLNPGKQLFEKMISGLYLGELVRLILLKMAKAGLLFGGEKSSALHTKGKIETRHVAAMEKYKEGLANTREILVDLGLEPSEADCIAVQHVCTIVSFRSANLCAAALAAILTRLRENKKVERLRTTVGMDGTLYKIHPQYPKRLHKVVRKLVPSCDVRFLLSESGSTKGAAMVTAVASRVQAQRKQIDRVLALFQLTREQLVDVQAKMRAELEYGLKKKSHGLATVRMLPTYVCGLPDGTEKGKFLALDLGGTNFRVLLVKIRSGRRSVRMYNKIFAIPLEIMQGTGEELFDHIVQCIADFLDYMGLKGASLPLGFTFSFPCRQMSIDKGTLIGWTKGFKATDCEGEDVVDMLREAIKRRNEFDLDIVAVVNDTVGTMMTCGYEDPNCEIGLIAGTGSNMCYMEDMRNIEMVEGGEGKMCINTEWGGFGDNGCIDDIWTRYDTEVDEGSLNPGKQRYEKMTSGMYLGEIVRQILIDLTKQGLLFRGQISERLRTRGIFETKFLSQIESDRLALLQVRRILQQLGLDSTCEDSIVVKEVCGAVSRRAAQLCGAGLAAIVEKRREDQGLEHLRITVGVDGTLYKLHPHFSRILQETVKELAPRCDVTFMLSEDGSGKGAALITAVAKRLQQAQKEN
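Material: recombinant HKDC1 hexokinase; Amount: HKDC1 at 5 µg/mL; Medium: Tris pH 8.0 buffer with MgCl2, Tween-20, BSA, BME; Schedule: 90 min reaction incubation at room temperature, dark; Technique: coupled resazurin fluorescence, excitation 525 nm, emission 613 nm.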
PERK inh – human PERK inhibition, primary cell-based screen | inhibition, % at 5.6 µM | CHO PERK-DD fusion, SEAP luminescence translation reporter | Q9NZJ5 | AID 1416 | 220,000 compounds, 0.17% hits;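 active = inhibition above the mean inhibition of all tested compounds plus 3 SD, set separately per screening campaign, cut at about 2.9% in these data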;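 note: PERK kinase domain activated by AP20187 dimerizer at 100 nM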
Dynein transport – dynein cargo transport inhibition | 3617.4 mouse cells, GR-EGFP nuclear translocation imaging; test concentration mostly 20 µM; stimulated with dexamethasone, 1 µM; stronger effect = lower value | z-score, hits read low | 220,000 compounds, 0.47% hits;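 active = plate z-score of nuclear minus cytoplasmic receptor signal below a set negative limit, without overly bright fluorescence or cell loss, cut at about -3.5 in these data, passing the limit was not always enough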;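 note: z-score of nuclear minus cytoplasmic ring GR-EGFP intensity difference per well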
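Buffer or medium – tet-free medium with charcoal-stripped serum · Signal – automated 10x imaging of fixed Hoechst-stained cells · Also added – dexamethasone agonist, 1.0 µM final, for 30 min · Incubation – induction 48 h, compound 1 h, agonist 30 min · Read-out – GR-EGFP nuclear translocation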
Autophagy mod – modulators of autophagy; MEF GFP-LC3 puncta imaging; test concentration mostly 10 µM; calls only at 10 µM (by protocol); 190,000 compounds, 0.98% hits; AID 463193;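 active = percentage of spot-positive cells more than 3 SD above its plate mean, without a fluorescence outlier flag or 80% toxicity; inconclusive = no clear call, values can overlap the other calls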
Tb hexokinase – blocks Trypanosoma brucei hexokinase 1 activity. recombinant TbHK1, G6PDH-coupled NADH A340. inhibition, % at 10 µM. 220,000 compounds, 0.11% hits;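 active = inhibition of 50% or more in the single-dose primary screen; inactive = inhibition below 50%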
Hits are given with their value; . = inactive; ? = inconclusive; / = no result given; + = active, no number. Rows were chosen to be rich in hits. Some 1.2% of all compounds tested hit in one or more screens of this group.

SMILES | HSV replic up | HKDC1 inh | PERK inh | Dynein transport | Autophagy mod | Tb hexokinase
Cc1ccc(S(=O)(=O)c2cc3c(=O)n4ccccc4nc3n(Cc3ccco3)c2=N)cc1C | . | . | . | . | + | .
Cc1ccc2[nH]c(=O)c(CN(CC3CCCO3)C(=S)NCc3ccco3)cc2c1 (configuration not stated) | . | . | . | . | . | .
COC(=O)c1cn(NC(=O)C2COc3ccccc3O2)c(=O)c2ccccc12 (configuration not stated) | . | . | . | . | . | .
O=C(Cn1nnc2ccccc2c1=O)NCCc1ccccc1 | . | . | . | . | . | .
Cc1nc(C(F)(F)F)ccc1C(=O)Nc1ccccc1N1CCOCC1 | / | . | / | / | / | /
CCOc1ccc(S(=O)(=O)NNS(=O)(=O)c2ccc(C)cc2C)cc1 | / | . | / | / | / | /
COc1cc2c(OC(C)=O)c3c(c(-c4ccc5c(c4)OCO5)c2cc1OC)C(=O)OC3 | . | . | . | . | + | .
Cc1ccc(NC(=O)CSc2nnnn2C2CCCC2)cc1S(=O)(=O)N1CCOCC1 | / | . | / | / | / | /
Fc1ccc(C[n+]2csc3ccccc32)cc1 | . | . | . | . | . | .
COc1ccc(NC(=O)C2CCCN(c3nn4c(=O)cc(C)nc4s3)C2)c(OC)c1 (configuration not stated) | / | . | / | / | / | /
Cc1cc(Oc2ccc(-c3ccccc3)cc2)nc(N2CCOCC2)n1 | . | . | . | . | . | .
COc1ccc2c(c1)N(C)/C(=C1/SC(=NCc3ccccc3)N(c3ccccc3)C1=O)S2 | . | . | . | . | + | .
O=C(OCCCN1CCOCC1)c1ccc(O)c(O)c1 | . | . | 3.4 | . | / | .
Cc1ccc(-c2cc(C(=O)NCCN3CCOCC3)c3ccccc3n2)o1 | / | . | / | / | / | /
FC(F)(F)c1ccc2c(c1)NCC1CCCN21 (configuration not stated) | . | . | . | . | + | .
Cc1ccc(S(=O)(=O)NCCNC(=O)CN2CCOCC2)cc1 | / | . | / | / | / | /
CC(C)c1nnc(NC(=O)C2CCN(C(=O)Nc3ccc(Cl)cc3)CC2)s1 | / | . | / | / | / | /
CN(C)c1ccc(/C=C2\SC(=S)N(Nc3ncc(C(F)(F)F)cc3Cl)C2=O)cc1 | ? | . | . | . | + | .
O=C(O)c1ccc(N=Nc2c(-c3ccccc3)[nH]oc2=O)cc1 | / | . | / | / | / | /
COc1ccc(NC(=O)C2CCCN2S(=O)(=O)c2cccs2)c([N+](=O)[O-])c1 (configuration not stated) | / | . | / | / | / | /
COc1ccc(C(=O)C(=NNc2ccccc2)c2ccc(OC)cc2)cc1 | / | . | / | / | / | /
CCOC(=O)c1cc(C)sc1NC(=O)CSC1=NCCS1 | / | . | / | / | / | /
CCOC(=O)C1CCCN(c2cc(=O)n(Cc3ccc(F)cc3)c(=O)[nH]2)C1 (configuration not stated) | / | . | . | . | . | .
O=c1c(Cl)c2oc3ccccc3nc-2c2ccccc12 | ? | . | . | . | + | .
Cn1c2ccccc2c(=O)c2c(=O)n(-c3ccccc3)c(-c3ccc(C(C)(C)C)cc3)nc21 | . | . | . | . | / | .
SMILES | HSV replic up | HKDC1 inh | PERK inh | Dynein transport | Autophagy mod | Tb hexokinase
COC(=O)[C@H](CCSC)NC(=O)Cn1cnc2c(OCc3ccccc3)ncnc21 | / | . | / | / | / | /
CO/N=C/c1ccc(Oc2ccc([N+](=O)[O-])cc2[N+](=O)[O-])c(OC)c1 | . | . | . | . | . | .
Cc1sc(/N=C/c2c(O)ccc3ccccc23)c(C#N)c1C | / | / | . | . | + | .
O=C(Cc1cccs1)NCc1ccncc1 | / | . | 3.0 | . | . | .
CC(=O)N1c2ccccc2C(=O)C1N(C)c1ccc(C)cc1 (configuration not stated) | / | . | / | / | / | /
CCOC(=O)N/N=C(\CCC(=O)O)c1cccs1 | . | . | 3.0 | . | / | .
COc1ccc(/C=C/C(=O)c2ccc3c(c2)OCO3)cc1OC | / | . | / | / | / | /
CCN(CC)c1ccc(/C=N/N=C(N)N)c(O)c1 | . | . | . | . | + | .
Cc1ccc(-n2c(C)nc3c(cnn3-c3ccc(F)cc3)c2=O)cc1C | . | . | . | . | + | .
CN(C)C=Nc1nonc1-c1ncn[nH]1 | . | . | . | . | + | .
Cc1nn2c(-c3cccc(NC(=O)CN4CCOCC4)c3)nnc2c2ccccc12 | . | . | . | . | . | .
CN(C)CCCN1C(=O)c2cccc3c(Br)ccc(c23)C1=O | . | . | . | . | . | .
COC(=O)Cc1ccc(NC(=S)NNC(=O)C2CC2)cc1 | . | . | 3.6 | . | / | .
Cc1ccc(NC(=O)CSc2nnc(C)n2C2CC2)cc1S(=O)(=O)N1CCOCC1 | / | . | / | / | / | /
COCCN1C(=O)/C(=C/c2ccc(N3CCCC3)cc2C)SC1=S | ? | . | . | . | + | .
Cc1ccc(S(=O)(=O)N2CCC(c3nc4c(nnn4Cc4ccccc4)c(=O)[nH]3)CC2)cc1 | . | . | . | . | + | .
Nc1nc(N2CCCCC2)c(C=O)c(N2CCCCC2)n1 | . | . | . | . | + | .
O=C1c2ccccc2C(=O)N1c1ccc(-c2nc3ccccc3o2)cc1 | . | / | . | . | + | .
O=C(c1ccco1)N1CCN(C(=O)c2cc3c(=O)oc4ccccc4c3s2)CC1 | . | . | . | . | + | .
CN(C)S(=O)(=O)c1ccc(Cl)c(NC(=O)CN2C(=O)NC3(CCc4ccccc43)C2=O)c1 (configuration not stated) | / | . | / | / | / | /
CCN(CC)c1nc2ccccc2nc1C(C#N)C(=O)NCCc1ccccc1 (configuration not stated) | . | . | . | . | + | .
COc1ccc(C(=O)NC(=S)Nc2ccc(N3CCOCC3)cc2)cc1Cl | / | . | / | / | / | /
CCOC(=O)CNC(=O)CSc1nc2cccnc2n1C | . | . | . | . | + | .
COc1ccc(C(=O)N2CCC(n3nnc4cc(F)ccc43)CC2)cc1OC | . | . | . | . | + | .
Cc1nc2oc(C(=O)c3ccc(Br)cc3)c(N)c2c2c1COC(C)(C)C2 | . | . | . | . | + | .
SMILES | HSV replic up | HKDC1 inh | PERK inh | Dynein transport | Autophagy mod | Tb hexokinase
Cc1c(Nc2nc3ccccc3nc2NS(=O)(=O)c2ccccc2)c(=O)n(-c2ccccc2)n1C | . | . | . | . | + | .
O=C(CSc1nnc(-c2ccccc2O)o1)Oc1ccc(OCc2ccccc2)cc1 | . | . | . | . | + | .
CN1CCN(S(=O)(=O)c2ccc(Cl)cc2)CC1 | / | . | / | / | / | /
CCN(CC)CCNC(=O)c1cccc(NC(=O)C(=O)c2cc(Br)ccc2NC(C)=O)c1 | . | . | . | . | + | .
CC(=O)N1c2ccc(S(=O)(=O)N3CCCCC3)cc2CC1C(=O)NCc1cccc(Cl)c1 (configuration not stated) | / | . | / | / | / | /
CCc1nn2c(=O)cc(COc3ccc(/C=C4\C(=N)N5N=C(CC(C)C)SC5=NC4=O)cc3)nc2s1 | . | . | . | . | / | .
Cc1csc2c(SCC(=O)NNC(=O)C(Cl)Cl)ncnc12 | . | . | 3.1 | . | / | .
Cc1cccc(NC(=O)CCN2CCC(C)CC2)c1 | / | . | / | / | / | /
COc1ccc(-n2nnnc2-c2ccccc2)cc1 | . | . | . | . | + | .
